Laboratory results from ChEMBL document CHEMBL2311298, “2H-chromene derivatives bearing thiazolidine-2,4-dione, rhodanine or hydantoin moieties as potential anticancer agents” (Eur J Med Chem, 2013).

Columns and labels:
NIH3T3 = assay: Anticancer activity against mouse NIH/3T3 cells assessed as cell viability after 72 hrs by MTT reduction assay; format: cell-based; conditions: NIH3T3, 72 h
In short: (§1)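 Cells grown in RPMI 1640 with 10% FBS, 100 units/ml penicillin-G and streptomycin, 37 °C, 5% CO2. A549, MCF-7 and NIH/3T3 grown as monolayers, K562 and MOLT-4 in suspension. Seeding densities (cells/ml): A549 40,000, K562 40,000, MCF-7 30,000, MOLT-4 40,000, NIH/3T3 50,000. Overnight at 37 °C, then 3-4 concentrations added.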

A549 = assay: Anticancer activity against human A549 cells assessed as cell viability after 72 hrs by MTT reduction assay; format: functional, cell-based; conditions: A549, 72 h; in short: as §1
K562 = assay: Anticancer activity against human K562 cells assessed as cell viability after 72 hrs by MTT reduction assay; format: functional, cell-based; conditions: K562, 72 h; in short: as §1
MOLT-4 [1] = assay: Anticancer activity against human MOLT4 cells assessed as cell viability at 25 uM after 72 hrs by trypan blue exclusion assay; format: functional; conditions: MOLT-4, 72 h, read-out: Activity
In short: (§2)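 MOLT-4 cells in RPMI 1640 with 10% FBS, grown in suspension at 37 °C, 5% CO2. Cells exposed for 72 h as in the MTT assay, with each compound at a single concentration. Suspension mixed 1:1 with trypan blue. Clear (viable) and blue cells counted on a hemocytometer. Percent viable cells expressed relative to control wells.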

MCF7 = assay: Anticancer activity against human MCF7 cells assessed as cell viability after 72 hrs by MTT reduction assay; format: functional, cell-based; conditions: MCF7, 72 h; in short: as §1
MOLT-4 [2] = assay: Anticancer activity against human MOLT4 cells assessed as cell viability after 72 hrs by MTT reduction assay; format: functional, cell-based; conditions: MOLT-4, 72 h; in short: as §1
MOLT-4 [3] = assay: Anticancer activity against human MOLT4 cells assessed as cell viability at 50 uM after 72 hrs by trypan blue exclusion assay; format: functional; conditions: MOLT-4, 72 h, read-out: Activity; in short: as §2
MOLT-4 [4] = assay: Anticancer activity against human MOLT4 cells assessed as cell viability at 75 uM after 72 hrs by trypan blue exclusion assay; format: functional; conditions: MOLT-4, 72 h, read-out: Activity; in short: as §2
MOLT-4 [5] = assay: Anticancer activity against human MOLT4 cells assessed as cell viability at 20 uM after 72 hrs by trypan blue exclusion assay; format: functional; conditions: MOLT-4, 72 h, read-out: Activity; in short: as §2
MOLT-4 [6] = assay: Anticancer activity against human MOLT4 cells assessed as cell viability at 10 uM after 72 hrs by trypan blue exclusion assay; format: functional; conditions: MOLT-4, 72 h, read-out: Activity; in short: as §2
MOLT-4 [7] = assay: Anticancer activity against human MOLT4 cells assessed as cell viability at 40 uM after 72 hrs by trypan blue exclusion assay; format: functional; conditions: MOLT-4, 72 h, read-out: Activity; in short: as §2
MOLT-4 [8] = assay: Anticancer activity against human MOLT4 cells assessed as cell viability at 100 uM after 72 hrs by trypan blue exclusion assay; format: functional; conditions: MOLT-4, 72 h, read-out: Activity; in short: as §2
MOLT-4 [9] = assay: Anticancer activity against human MOLT4 cells assessed as cell viability at 65 uM after 72 hrs by trypan blue exclusion assay; format: functional; conditions: MOLT-4, 72 h, read-out: Activity; in short: as §2

Structure (SMILES)	IC50 (NIH3T3) [µM]	IC50 (A549) [µM]	IC50 (K562) [µM]	viability at 25 µM (MOLT-4 [1]) [%]	IC50 (MCF7) [µM]	IC50 (MOLT-4 [2]) [µM]	viability at 50 µM (MOLT-4 [3]) [%]	viability at 75 µM (MOLT-4 [4]) [%]	viability at 20 µM (MOLT-4 [5]) [%]	viability at 10 µM (MOLT-4 [6]) [%]	viability at 40 µM (MOLT-4 [7]) [%]	viability at 100 µM (MOLT-4 [8]) [%]	viability at 65 µM (MOLT-4 [9]) [%]
CC1Oc2ccc(Br)cc2C=C1/C=C1\NC(=O)NC1=O (racemic)	25.2	17.5	10.6	41.3	15.3	24.8							
CC1Oc2ccc(Br)cc2C=C1/C=C1/C(=O)NC(=N)N1C (racemic)	87.7	121	51.8		84.8	56.6	54.3						
CCN1C(=O)S/C(=C\C2=Cc3ccccc3OC2)C1=O		> 200	> 200		> 200	> 200							
COc1cccc2c1OCC(/C=C1\SC(=S)N(CC(=O)O)C1=O)=C2		> 200	> 200		> 200	> 200							
O=C1NC(=O)/C(=C/C2=Cc3cc(Br)ccc3OC2)N1	35.9	19.3	79.3		51	77.5		60.1					
CC1Oc2ccc(Br)cc2C=C1/C=C1\SC(=S)NC1=O (racemic)	28.7	47.5	31.6		19.9	20.5			53.1				
O=C(O)CN1C(=O)/C(=C/C2=Cc3cc(Br)ccc3OC2)SC1=S		> 25	> 25		> 25	> 25							
CN1C(=O)S/C(=C\C2=Cc3ccccc3OC2)C1=O		> 100	> 100		> 100	> 100							
O=C1NC(=O)/C(=C/C2=Cc3cc(Br)ccc3OC2)S1	56.5	79.5	49.8		57.9	54.7	52.7						
CCN1C(=O)S/C(=C\C2=Cc3cccc(OC)c3OC2)C1=O	75	> 200	90.4		89.1	13.2				53.2			
CC1Oc2ccc(Br)cc2C=C1/C=C1\SC(=O)N(C)C1=O (racemic)		> 50	> 50		> 50	> 50							
O=C1NC(=S)S/C1=C\C1=Cc2cc(Br)ccc2OC1	27.8	51	33.7		40.4	38.2					46.7		
O=C1NC(=O)/C(=C/C2=Cc3ccccc3OC2)S1	> 200	192	98.9		99.4	101						53.4	
O=C1NC(=S)S/C1=C\C1=Cc2ccccc2OC1	72.4	73.1	55.3		68.7	52	49.3						
CC1Oc2ccc(Br)cc2C=C1/C=C1\SC(=S)N(CC(=O)O)C1=O (racemic)		> 50	> 50		> 50	> 50							
CN1C(=N)NC(=O)/C1=C/C1=Cc2ccccc2OC1	106	89.4	96.5		149	72		49.5					
CC1Oc2ccc(Br)cc2C=C1/C=C1\SC(=O)NC1=O (racemic)	56.2	65.5	77		67.6	64.5							53.3
CCN1C(=O)S/C(=C\C2=Cc3cc(Br)ccc3OC2C)C1=O (racemic)		> 100	> 100		> 100	> 100							
O=C1NC(=O)/C(=C/C2=Cc3ccccc3OC2)N1	180	29.7	55.7		8.1	21.3			53.3				
O=C(O)CN1C(=O)/C(=C/C2=Cc3ccccc3OC2)SC1=S		> 100	> 100		> 100	> 100							
